Measured values as given in article PMC3940261 (Integrative biology : quantitative biosciences from nano to …, 2014).

Experiments:
[1] = tested on: degradation of a fluorogenic reporter; conditions: 24 h exposure to media containing 1 μM Tosedostat; cited from earlier work
[2] = tested on: peptidase activity in U937 cells; experiment: Single-cell chemical cytometry of fluorescent reporter peptide degradation; format: cell-based, human; conditions: for most common fragment peak pattern: single U937 cells
[3] = tested on: four common aminopeptidases; conditions: cited from earlier work
[4] = tested on: peptidase activity in U937 cells; format: cell-based, human; conditions: ensemble lysates, commercial capillary electrophoresis system
Method in brief: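 U937 cells were cultured long-term with the test compound (1, 2, 4, 8, 16 μM; DMSO ≤0.1%) or DMSO vehicle. A FAM-labelled reporter peptide (100 μM) and a carboxyfluorescein internal standard (20 μM) were loaded by pinocytosis for 10 min at 37 °C; hypotonic lysis set t = 0. Cells were held at 10⁶ cells/mL for 1 h at room temperature, then heat-lysed at 95 °C for 4 min. Supernatant was run on a bare 30-cm, 30-μm i.d. capillary, spiked with intact-substrate and K-FAM standards, and peaks were Gaussian-fitted.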

[5] = target: purine-sensitive aminopeptidase (PuSA); conditions: in vitro; cited from earlier work
LTA4 hydrolase = conditions: in vitro; cited from earlier work
aminopeptidase N (CD 13) = conditions: in vitro; cited from earlier work
leucine aminopeptidase = conditions: in vitro; cited from earlier work

Row | Compound | inhibition of degradation of a fluorogenic reporter [1] [%] | peptidase activity in drug-treated cells relative to a vehicle control ([2]; at all doses (1, 2, 4, 8, 16 μM)) | most common fragment peak pattern ([2]; dose 1 μM) [peaks] | most common fragment peak pattern ([2]; dose 2 μM) [peaks] | most common fragment peak pattern ([2]; dose 4 μM) [peaks] | most common fragment peak pattern ([2]; dose 8 μM) [peaks] | IC50 [3] | number of fluorescent fragment peaks from drug-treated cells [4] | IC50 [5] | IC50 (LTA4 hydrolase) | IC50 (aminopeptidase N (CD 13)) | IC50 (leucine aminopeptidase)
1 | CC(C)C[C@@H](C(=O)N[C@H](C(=O)OC1CCCC1)c1ccccc1)[C@H](O)C(=O)NO [Tosedostat] | 50 | inhibited | 3 | 3 | 2 | 2 | nanomolar-range | ≤ 8 fluorescent fragment peaks |  |  |  | 
2 | CC(C)C[C@@H](C(=O)N[C@H](C(=O)O)c1ccccc1)[C@H](O)C(=O)NO [active form of Tosedostat] |  |  |  |  |  |  |  |  | nanomolar range | nanomolar range | nanomolar range | nanomolar range
